MPTP block: blocks calcium-induced mitochondrial swelling; AID 602449; inhibition, % at 10 µM; isolated mouse mitochondria, Ca2+ swelling absorbance, 30 min; 360,000 compounds, 1.4% hits;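 active = inhibition of 50% or more, scaled per plate between neutral and stimulator controls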;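 also: 0% = DMSO wells given calcium and 100% = 1 mM EGTA wells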
NR3A LBD binder: modulates the human NR3A ligand-binding domain. NR3A LBD differential scanning fluorimetry, Tm shift; 0% = protein alone, 100% = glycine-bound protein. Tm shift relative to glycine control, % at 25 µM. 340,000 compounds, 2.5% hits;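 active = melting temperature shift of at least 10% of the positive control shift, at one fixed dose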
proCasp7 act: counter-screen: procaspase-7 (human) activation; P55210; AID 463210; 330,000 compounds, 0.093% hits; recombinant procaspase-7, Ac-DEVD-pNA absorbance 405 nm; D23A/D198A/D206A triple mutant, cannot self-cleave; scale: DMSO 0, 5 µM enzyme 100; activation, % at 8.5 µM;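 active = percent activation above the screen-wide mean plus 3 SD, cut at about 25% in these data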
Target sequence (P55210 whole entry D23A/D198A/D206A): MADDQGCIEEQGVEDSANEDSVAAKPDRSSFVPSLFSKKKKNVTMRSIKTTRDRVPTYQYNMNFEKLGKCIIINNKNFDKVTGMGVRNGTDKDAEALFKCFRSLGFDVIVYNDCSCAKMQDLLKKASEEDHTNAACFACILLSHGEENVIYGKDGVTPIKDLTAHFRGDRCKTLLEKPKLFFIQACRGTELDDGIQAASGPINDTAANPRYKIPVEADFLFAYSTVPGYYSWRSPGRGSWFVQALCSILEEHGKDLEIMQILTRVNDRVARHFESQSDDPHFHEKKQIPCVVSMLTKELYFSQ
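signal = Epi-absorbance of released pNA at 405 nm, two timepoints | assay system = Uncleavable procaspase-7 mutant enzyme | reagent = Ac-DEVD-pNA substrate, 400 µM as added | times = 1 h enzyme–compound preincubation and 2 h substrate reaction, both 25 °C | benchmarks = low DMSO alone, high DMSO plus 5 µM PC-7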
procasp3 activ: activates human procaspase-3; 330,000 compounds, 0.11% hits; recombinant procaspase-3 D3A, Ac-DEVD-pNA absorbance 405 nm; P42574; activation, % at 8.5 µM;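 active = activation above the mean of all tested compounds plus 3 SD, cut at about 21% in these data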;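 also: 0% = DMSO alone and 100% = DMSO wells spiked with extra 5 µM PC-3 D3A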
Target sequence (P42574 whole entry D9A/D28A/D175A): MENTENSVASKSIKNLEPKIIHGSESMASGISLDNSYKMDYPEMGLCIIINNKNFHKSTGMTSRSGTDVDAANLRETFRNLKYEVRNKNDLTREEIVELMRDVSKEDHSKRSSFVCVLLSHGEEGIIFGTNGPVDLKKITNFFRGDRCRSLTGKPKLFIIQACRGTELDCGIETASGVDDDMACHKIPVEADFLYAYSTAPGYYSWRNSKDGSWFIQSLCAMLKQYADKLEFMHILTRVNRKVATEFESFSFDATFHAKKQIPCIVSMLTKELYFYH
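Evaluation: percent activation relative to control range; Material: Procaspase-3 D3A mutant, all three cleavage aspartates alanine; Compound: single dose, 8.5 µM nominal compound, 0.8% DMSO; Replication: one well per compound; Signal: absorbance at 405 nm, 0 and 120 min; Schedule: 1 h preincubation plus 2 h reaction at 25 °C.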
aDG glyco act: alpha-DG glycosylation activation; 360,000 compounds, 0.22% hits; Pro5-aDG cells, alpha-DG glycosylation AlphaScreen (IIH6); 0% Pro5, 100% B10-LARGE cell signal; activation, % at 10 µM;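 active = activation of at least 8% versus controls, or a plate z-score of at least 8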;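 also: Pro5 are CHO cells carrying HIG-tagged alpha-DG that lacks glycosylation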
Active calls of the source: *; · = no result given. Hits are enriched below; roughly 3.7% of the tested compounds scored in any of these assays.

SMILES	MPTP block	NR3A LBD binder	proCasp7 act	procasp3 activ	aDG glyco act
O=C1C=C(N(CCO)Cc2ccccc2)c2ccccc2C1=O	3	0	·	·	14*
CCNC(=O)C1CCCN(C(=O)Cc2ccc3ccccc3c2)CC1 (stereo unspecified)	1	·	·	·	0
O=C(CSc1nnc(C2CC2)n1C1CC1)N1CCN(c2ccc(O)cc2)CC1	0	·	·	·	0
COc1ccc(-c2cc(C(=O)N3CCN(S(=O)(=O)c4ccccc4)CC3)[nH]n2)cc1	-1	15*	8	4	0
CCc1ccc(S(=O)(=O)N2c3ccc(C)cc3C3CN(C)CCC32)cc1 (stereo unspecified)	1	0	10	-3	0
O=C(N/N=C/c1cccc(O)c1)c1ccc(NC(=O)C2CCCCC2)cc1	1	10*	·	·	0
CCOc1ccc(NC(=O)CCCN2C(=S)NC(C)(C)CC2C)cc1 (stereo unspecified)	-1	12*	5	-1	0
O=C(NC(=O)c1cccc(F)c1)OC[C@@H]1CCCN2CCCC[C@H]12	-2	1	3	2	0
NC(N)=NS(=O)(=O)c1ccc(NC(=S)NC(=O)/C=C/c2cccs2)cc1	0	11*	1	-4	0
O=C1CC(N(Cc2ccc3c(c2)OCO3)C(=O)Nc2ccc(F)cc2)C(=O)N1c1ccccc1 (stereo unspecified)	-1	27*	3	4	0
COc1ccc(NC(=S)Nc2ccc(F)cc2)cc1	2	-12	1	-11	0
COc1ccccc1CNc1nc2cc(-c3ccccc3C)sc2c(=O)n1C	0	·	·	·	0
COC(=O)CN(c1cc(OC)ccc1OC)S(=O)(=O)c1ccc(OC)c(OC)c1	1	10*	2	0	0
O=C(Nc1ccc(Cl)cc1)c1nc[nH]c1C(=O)NCCCCNC(=O)c1[nH]cnc1C(=O)Nc1ccc(Cl)cc1	0	26*	2	6	0
Brc1cccc(Nc2nc(-c3cccnc3)cs2)c1	1	43*	6	6	0
COc1ccccc1NC(=O)Nc1sccc1-c1nc2ccccc2s1	14	10	-30	-28	2
Cc1ccc(C(=O)Nc2ccccc2OC(F)F)cc1	-2	13*	-10	6	3
CCC(=O)Nc1cccc(NC(=S)NC(=O)c2ccccc2Cl)c1	1	17*	14	0	0
Clc1ccc2c(c1)nc1n2CCCC1	-1	15*	17	6	0
O=C(O)c1ccccc1C(=O)Nc1cccc([N+](=O)[O-])c1	0	-1	11	3	0
O=C(NCc1ccccc1)c1ccco1	-1	0	5	0	-1
CCCc1cc(=O)[nH]c(SCc2ccc(Cl)cc2)n1	1	-2	-4	5	0
O=C(c1cnn2c(C(F)(F)F)cc(-c3ccco3)nc12)N1CCCCCC1	4	11*	6	4	0
COC(=O)CSc1nc(C2CC2)cc(C(F)(F)F)c1C#N	1	18*	7	1	0
COc1ccc(OC)c(N(CC(=O)N2CCCC2)S(=O)(=O)c2ccccc2)c1	-1	0	-12	4	0
SMILES	MPTP block	NR3A LBD binder	proCasp7 act	procasp3 activ	aDG glyco act
COc1ccc([C@H]2CC(=O)C=C(c3ccc4[nH]ccc4c3)C2)cc1OC	2	-7	-6	2	0
N#CCC(=O)Nc1ccc(C(=O)Nc2cccc(S(N)(=O)=O)c2)cc1	2	7	3	6	0
CCN(CC)CCn1c(-c2ccc(C)cc2)nc(=S)c2c1CC(C)(C)OC2	2	14*	6	0	0
COc1ccccc1OCc1ccc(C(=O)Nc2ccccc2)cc1	-1	-15	7	5	0
N#CCCn1cc(/C=C2\NC(=S)N(c3ccccc3)C2=O)c(-c2ccc(-c3ccccc3)cc2)n1	3	22*	10	-1	2
Cc1cnc(NC(=O)c2cc3c(s2)CCCC3)s1	2	23*	11	1	0
O=c1[nH]nc(SC2CCCCC2)c(=O)[nH]1	1	-3	·	·	0
CC(C)C(c1nnnn1Cc1ccc2c(c1)OCO2)N1CCN(c2ccccc2)CC1 (stereo unspecified)	0	13*	-4	7	0
COc1ccc(C(=O)Nc2ccc(NC(=O)c3ccccc3)cc2)cc1S(=O)(=O)N1CCOCC1	0	32*	1	4	0
COc1cc2c(cc1OC)C(c1ccccc1)N(C(=O)C(C)(C)C)CC2 (stereo unspecified)	0	0	·	·	0
CC(C)C[C@@H](CN1CCCC1CN1C(=S)NC[C@@H]1Cc1ccc(O)cc1)N1C[C@H](Cc2ccc(O)cc2)N(CC2CCCCC2)C1=S (stereo partly specified)	1	33*	·	·	0
CCN1C(=O)[C@@H]2[C@@H](c3ccc(SC4CCCCC4)c(OC)c3)N3CCC[C@@]3(C(=O)OC)[C@@H]2C1=O	0	-1	-2	-1	0
CCn1c(=S)sc2c(=O)n(CC(=O)Nc3cccc(Cl)c3)c(C)nc21	5	33*	3	-1	0
Cc1ccccc1NS(=O)(=O)c1ccc(NC(=O)CSCc2ccc(Br)cc2)cc1	20	22*	5	2	0
CC1(Oc2ccccc2)CCN(Cc2ccc(-c3ccccn3)cc2)C1 (stereo unspecified)	0	·	·	·	0
COc1cc2nc(Nc3ccc(C)c(Cl)c3)nc(N)c2cc1OC	-2	28*	-1	-1	0
O=C(N/N=C/c1c[nH]c2ccccc12)c1cccs1	0	23*	3	1	0
Cc1noc(C)c1C(=O)OCC(=O)NC1CC1	-2	16*	14	-3	0
O=C(Nc1ccccc1C(=O)O)c1ccc(NC(=O)c2ccc(Br)o2)cc1	-3	13*	1	-7	0
O=C(c1ccc(-c2ccccc2)cc1)N1CCN(c2nc3ccccc3o2)CC1	4	-3	·	·	0
Cc1cccc(OCC(=O)NC(=S)Nc2ccccc2N2CCOCC2)c1C	0	16*	0	-7	0
Cc1cccc(OCC(=O)N(Cc2ccccc2)c2c(N)n(Cc3ccccc3)c(=O)[nH]c2=O)c1	0	-2	1	5	0
CCc1cccc(CC)c1NC(=O)C1SC(=Nc2ccccc2C)C(c2nc3ccccc3s2)=C1N (stereo unspecified)	20	19*	3	1	3
O=C(N/N=C/c1cc(Br)cs1)c1c[nH]c2ccccc12	10	38*	5	-1	0
Cc1ccc(Nc2nc(-c3cccnc3)cs2)cc1C	1	-3	-2	1	0
